# Screening results as filed in PubChem BioAssay.
# RGS4 inh – human RGS4 inhibition | HEK293 M3R/RGS4 inducible, Fluo-4 calcium flux; hits give high values; triggered by carbachol at its EC20 | B-score at 10 µM | 0.45% of 310,000 active;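 active means B-score, a plate-corrected calcium signal, over three deviations above library mean, with baseline fluorescence within five deviations of library mean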;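 further: RGS4 expression induced by doxycycline in cells with stable M3 receptor; B-score is computed from the integrated fluorescence ratio over baseline after carbachol; higher B-score means a larger calcium signal and so more RGS4 inhibition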
# PHOSPHO1 block – inhibitors of human PHOSPHO1 phosphatase | Q8TCT1 | recombinant PHOSPHO1, absorbance phosphatase assay | inhibition, % at 13.3 µM | 1.1% of 290,000 active | AID 1565; in the data active means inhibition above about 60%
# MrgX1 antagonist – blocks BAM8-22 activation of human MrgX1 receptor. Q96LB2. MRGX1-HEK293 calcium flux, Fluo-4, BAM8-22 antagonism; hits give low values. 1.3% of 310,000 active. AID 588676. B-score at 10 µM;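 active means calcium-response B-score plate-corrected more than 3 library SD below zero, starting fluorescence within 5 deviations, no agonist response on first addition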;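 further: peak minus trough fluorescence over baseline after final BAM8-22 challenge near maximal dose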
# Target sequence (Q96LB2 whole entry, looked up): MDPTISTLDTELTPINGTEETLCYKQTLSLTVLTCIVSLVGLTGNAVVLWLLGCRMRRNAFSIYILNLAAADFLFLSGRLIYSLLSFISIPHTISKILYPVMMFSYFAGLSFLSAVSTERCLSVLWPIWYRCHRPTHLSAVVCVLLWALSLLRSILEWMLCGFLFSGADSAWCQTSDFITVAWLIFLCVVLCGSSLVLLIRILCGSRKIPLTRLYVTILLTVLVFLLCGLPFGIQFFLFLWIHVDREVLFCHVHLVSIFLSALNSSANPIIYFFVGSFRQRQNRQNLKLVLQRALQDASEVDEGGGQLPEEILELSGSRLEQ
# MrgX1 agonist – activates human MrgX1 receptor signaling | Q96LB2 | MrgX1-HEK293 cells, Fluo-4 calcium fluorescence, agonist mode; hits give high values | B-score at 10 µM | 0.44% of 310,000 active | AID 588627;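 active means calcium response B-score plate-corrected fluorescence ratio at least 3 library SD, with starting fluorescence B-score inside 5 SD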
#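 Material: MrgX1-expressing HEK293 cells; input: 15,000 cells per well; doses: test compound given as first of three sequential additions; schedule: overnight plating before 1 h dye loading; technique: Fluo-4 NW calcium-flux fluorescence, kinetic read; evaluation: baseline-normalised fluorescence change ratio, B-scored; control set: plate-wise positive and negative controls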
# RGS4 act – RGS4 potentiation or activation. HEK293 M3R/inducible RGS4, carbachol calcium flux Fluo4; hits give low values. B-score at 10 µM. 0.92% of 310,000 active. AID 463111;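 active means B-score of the integrated calcium signal more than 4 SD below the library mean, with starting fluorescence not abnormally high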;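 further: negative B-score means reduced calcium response which marks RGS4 activation or potentiation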
#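 Material: Inducible-RGS4 HEK293 cells carrying M3 receptor; also added: carbachol at ECmax as muscarinic agonist stimulus; incubation: compound preincubation 20 min at room temperature before agonist; signal: Fluo4-AM (2 µM) calcium-flux fluorescence, kinetic read; measure: integrated calcium ratio converted to B score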
# MrgX1 allo act – allosterically activates human MrgX1 receptor signaling; Q96LB2; MrgX1-HEK293, Fluo-4 calcium flux, FDSS; hits give high values; B-score at 10 µM; 0.63% of 310,000 active; AID 588675;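 active means plate-corrected calcium response at least 3 library SD above typical, normal starting fluorescence, not activating the receptor alone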;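 further: compound read alongside a low EC10 to EC30 dose of BAM8-22 agonist; peak minus trough fluorescence over baseline measured at the second addition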
# RGS4 inh valid – RGS4 inhibitor validation | AID 492999 | shares compounds with RGS4 inh | HEK293 M3R/RGS4, carbachol calcium Fluo-4 fluorescence; carbachol added at its EC20; 0 = buffer wells, 100 = carbachol control | calcium response, % at 10 µM | 65% of 1,700 active;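 active means duplicate-averaged calcium response above the buffer-only control mean plus 5 SD of those controls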;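 further: integrated fluorescence ratio F max minus min over baseline F0; higher response in RGS4-induced cells means RGS4 inhibition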
# M3R Ca ctr – non-induced cell nonspecific activity of RGS4 inhibitors; shares compounds with RGS4 inh; AID 493000; 20% of 1,900 active; activity (percent), % at 10 µM; HEK293 M3R non-induced, carbachol calcium Fluo-4; submaximal (EC20) carbachol stimulus; buffer wells 0%, carbachol control wells 100%; call rule not given here;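 further: RGS4 induction absent so cells express M3R without RGS4; higher means more calcium signal and flags a non-specific hit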
# RGS4 inh ctr2 – second counter-screen for RGS4 inhibitors: non-induced cells without carbachol. shares compounds with RGS4 inh. HEK293 M3R/RGS4 non-induced, Fluo-4 calcium, no carbachol; normalised: buffer wells 0%, carbachol wells 100%. calcium response (agonist-mode artifact), % at 10 µM. 22% of 1,900 active;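 active means duplicate-averaged calcium rise in uninduced cells above buffer wells' mean plus 5 SD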
# Starred values were filed as active, the others as inactive; i = inactive; . = not tested or not shown. A selection: hits, their analogues and other compounds. The true share with any hit is near 4.5%.
SMILES,RGS4 inh,PHOSPHO1 block,MrgX1 antagonist,MrgX1 agonist,RGS4 act,MrgX1 allo act,RGS4 inh valid,M3R Ca ctr,RGS4 inh ctr2
NC(=O)NC1CCCc2c1[nH]c1ccc(Cl)cc21 (stereo not drawn),5.3*,-14,i,i,i,i,8.5%*,i,i
CC1CCCN(c2nc3ccccc3nc2C(C#N)S(=O)(=O)c2ccccc2)C1 (stereo not drawn),i,30,i,i,i,i,.,.,.
c1ccc(CNc2cncnc2)cc1,i,19,i,i,i,i,.,.,.
Cc1ccc(S(=O)(=O)/N=C(/Sc2ccccc2C(=O)O)c2ccccc2)cc1,i,-52,i,i,i,i,.,.,.
O=C(CSc1nc2cc(S(=O)(=O)N3CCOCC3)ccc2o1)Nc1c(F)cccc1F,i,-164,i,i,i,i,.,.,.
Cc1cc(Cn2nc(C(=O)NCC3CC3)cc2-c2ccccc2)on1,i,.,i,i,i,i,.,.,.
CC(c1ccccn1)N(C)C(=O)c1ccc2nc(Cc3ccccc3F)oc2c1 (stereo not drawn),i,47,i,i,i,i,.,.,.
COCC(=O)N1CCC(Oc2ccc(C(=O)N(C)CCCC3CCCC3)cc2)CC1,i,38,i,i,i,i,.,.,.
Cc1cc(N=Cc2cc(Cl)ccc2O)no1,5.7*,1,i,i,i,i,7.0%*,30%*,i
O=C(c1ccc(Cl)cc1)[C@@H]1[C@@H]2C(=O)N(c3cccc4ccccc34)C(=O)[C@@H]2C2c3ccccc3C=NN21 (stereo partly drawn),i,-20,i,i,i,i,.,.,.
Oc1c(Br)cc(Br)cc1/C=N/c1nc2c(s1)CCCC2,i,.,i,i,i,i,.,.,.
CC(Oc1cccc2cccnc12)C(=O)N/N=C/c1ccccc1 (stereo not drawn),i,-22,i,i,i,i,.,.,.
CCNC(=S)N(Cc1ccccc1)Cc1nc2ccccc2c(=O)[nH]1,i,18,i,i,i,i,.,.,.
Cc1[nH]nc(-c2ccc(O)cc2O)c1-c1nc2ccccc2s1,7.6*,-5,i,i,i,i,21%*,i,26%*
CCOC(=O)c1ccc(N2C(=O)c3n[nH]c(-c4ccco4)c3C2c2cccc([N+](=O)[O-])c2)cc1 (stereo not drawn),6.7*,-4,i,i,i,i,i,i,i
Cc1ccc(S(=O)(=O)N2CCC(C(=O)N/N=C/c3ccccc3[N+](=O)[O-])CC2)cc1,i,6,i,i,i,i,.,.,.
O=C(Nc1ccc(S(=O)(=O)Nc2cnc3ccccc3n2)cc1)c1ccc(Cl)c([N+](=O)[O-])c1,8.9*,.,i,i,i,17*,14%*,56%*,i
CCn1c(=O)cc(C(=O)OC)sc1=Nc1ccc(F)c(F)c1,13*,-3,i,i,i,i,56%*,80%*,i
O=C(Nc1cc(C(F)(F)F)ccc1N1CCOCC1)c1n[nH]c(=O)c2ccccc12,7.5*,-14,i,i,i,i,24%*,i,i
COc1ccc2[nH]cc(CCn3ccc(O)c(C/C=C/c4ccccc4)c3=O)c2c1,7.3*,24,i,i,i,i,18%*,i,i
O=C(CCSc1ccccc1)N1CCN(c2ccccc2)CC1,i,26,i,i,i,i,.,.,.
